The values below come from article PMC2889672 (Biochemistry, 2010).

The target of assay [1] is T1, S. pneumoniae UPPS (Streptococcus pneumoniae serotype 4, UniProt Q97SR4).
T1 sequence (Q97SR4 1-252): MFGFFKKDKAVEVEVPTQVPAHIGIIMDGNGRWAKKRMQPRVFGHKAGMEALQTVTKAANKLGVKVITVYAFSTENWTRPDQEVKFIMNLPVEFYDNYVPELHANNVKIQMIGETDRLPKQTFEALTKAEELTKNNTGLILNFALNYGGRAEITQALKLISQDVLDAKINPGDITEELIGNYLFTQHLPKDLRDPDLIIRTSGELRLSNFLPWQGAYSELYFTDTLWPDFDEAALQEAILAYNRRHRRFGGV
The assay is described as follows: Photo-cross-linking with Photo-probe and mass spectrometry. The note with it: 30 μM UPPS, 30 μM Photo-probe, UV 350 nm 10 min. Type of assay: binding.

For assay [2], the target named is T1, S. pneumoniae UPPS. The assay is described as follows: Biomol Green assay of UPPS activity. It is filed as biochemical. In outline: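 His-tagged S. pneumoniae UPPS expressed in E. coli BL21(DE3) and purified by Ni-NTA and size exclusion, then mixed 1:2 (w/v) with liposomes of total E. coli lipid extract. Released phosphate quantified with Biomol Green reagent.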

The target of assay [3] is T1, S. pneumoniae UPPS. The assay can be described thus: Protein fluorescence binding experiments. The note with it: excitation 285 nm; 1 μM UPPS, 5 μM compound. The procedure, abridged: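 Intrinsic protein fluorescence: emission scanned 300−500 nm at excitation 285 nm. Buffer: 100 mM HEPES pH 7.3, 0.5 mM MgCl2, 50 mM KCl, 1.25% DMSO. Test compound (final 5 μM) preincubated 15 min with UPPS (final 1 μM) before adding FsPP (15 μM), IsPP (40 μM) or both. Spectra are averages of two scans.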

As usually defined, the IC50 is the concentration at which inhibition is half-maximal. Read a high IC50 as lower potency. As for `O=C(Nc1ccc(C(=O)c2ccccc2)cc1)C1=C(O)C(CCc2ccccc2)NC1=O` (stereo not shown) [Photo-probe, N-(4-Benzoylphenyl)-4-hydroxy-2-oxo-5-phenethyl-2,5-dihydro-1H-pyrrole-3-carboxamide], the “binding to and modification of UPPS in the absence of substrate” value in assay [1] is “bound to and modified UPPS”. The IC50 in assay [2] came out at 630 nM.
For `CC1(Cc2ccccc2)NC(=O)C(C(=O)Nc2ccc(C3CCCCC3)cc2)=C1O` (stereo not shown) [compound 1, 5-benzyl-4-hydroxy-5-methyl-2-oxo-2,5-dihydro-1H-pyrrole-3-carboxylic acid (4-cyclohexylphenyl)amide], the “change of intrinsic fluorescence of S. pneumoniae UPPS upon addition of compound” value in assay [3] is “increased”. Also, 450 nM corresponded to half-maximal inhibition in assay [2] (IC50).
